# From PubChem BioAssay
# A number with no mark means an inactive call.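 How the source made its calls, unless noted: active means fluorescence slope after compound addition differing from the mean of all tested samples at 99.7% confidence, mostly higher but some lower; inactive means the rest.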
# Target: Voltage-gated potassium channel subunit beta-2 (Rattus norvegicus) (UniProt P62483)
# Assay: KvBeta positive modulators, primary screen, biochemical, NADPH fluorescence (AID 623;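 active means NADPH fluorescence slope more negative than the mean of all samples by about 3 SD, 99.7% confidence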;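 further: fluorescence intensity change per second fitted from 20 to 320 s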)
# Details: Recombinant KvBeta, NADPH fluorescence decrease slope, 10 min; at 10 µM; hits give low values
# Voltage-gated potassium channel subunit beta-2 (Rattus norvegicus), sequence (P62483 whole entry, looked up): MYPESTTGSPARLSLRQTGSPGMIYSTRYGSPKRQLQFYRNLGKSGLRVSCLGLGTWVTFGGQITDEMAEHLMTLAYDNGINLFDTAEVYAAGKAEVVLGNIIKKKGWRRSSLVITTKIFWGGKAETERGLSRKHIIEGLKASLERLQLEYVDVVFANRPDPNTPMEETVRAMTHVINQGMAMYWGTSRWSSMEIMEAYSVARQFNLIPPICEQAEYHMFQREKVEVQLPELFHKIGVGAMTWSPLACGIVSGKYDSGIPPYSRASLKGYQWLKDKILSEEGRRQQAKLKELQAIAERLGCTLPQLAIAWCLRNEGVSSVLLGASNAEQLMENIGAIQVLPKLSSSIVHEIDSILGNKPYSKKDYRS
row,SMILES,NADPH fluorescence slope
1,CNC(=O)c1c(O)c2cccc3c2n(c1=O)CC3,-5.3e-05
2,Cc1oc(-c2ccccc2)cc1C(N)=O,-1.8e-05
3,Cc1cccc(-n2nnc(C(=O)NCc3ccccc3)c2N)c1,-0.000212
4,COC(=O)c1[nH]c(C)c(/C(O)=C2\C(=O)C(=O)N(CCCN3CCOCC3)C2c2ccccn2)c1C (stereo not given),-2.7e-06
5,Cc1noc(C)c1C(=O)OCC(=O)Nc1ccccc1C(=O)NC(C)c1ccccc1 (stereo not given),-0.000106
6,Cn1c(SC/C=C/c2ccccc2)nnc1-c1cnccn1,2.7e-05
7,O=C(CN1C(=O)NC2(CCCCCC2)C1=O)N1CCC(Cc2ccccc2)CC1,2.2e-05
8,CCOC(=O)c1c(NC(=O)CSc2nnc(-c3ccc(OC)cc3)o2)sc2c1CCC2,-9.6e-07
9,Cn1nnnc1SCC(=O)Nc1ccccc1C(=O)NCc1ccccc1,-2.2e-05
10,Cc1ccc(NC(=O)CSc2nnc(NC(=O)CN3CCOCC3)s2)cc1,-7.3e-05
11,O=C(NCc1ccc(F)cc1)c1cc(-c2ccco2)on1,-5.1e-05
12,COC(=O)CCN1CCC(C(N)=O)CC1,6.8e-05
13,COc1cccc(OC)c1C(=O)N1CCOCC1,-3.1e-05
14,CCOC(=O)CSc1nc(C)c(C(=O)OCC)s1,-1.9e-05
15,CCC(=O)Nc1ccc(F)c(Cl)c1,9.9e-07
16,N#CCc1nc(CSc2nc3ccccc3s2)cs1,-2.5e-05
17,CS(=O)(=O)Nc1ccc(S(=O)(=O)Nc2nccs2)cc1,7.8e-05
18,CC(C)CNC(=O)c1ccccc1NC(=O)CN(c1ccc2c(c1)OCCO2)S(C)(=O)=O,2.6e-05
19,CCOC(=O)c1[nH]cc(-c2ccccc2)c1N1CCOCC1,-4.5e-05
20,CCn1c(=O)cc(SCC(=O)NCC2CCCO2)c2ccccc21 (stereo not given),-1.6e-05
21,O=C(c1ccco1)N1CCN(CC(=O)N(C2CCCCC2)C2CCS(=O)(=O)C2)CC1 (stereo not given),-5.3e-05
22,CCCn1c(NCc2cc(C)ccc2O)nc2ccccc21,6.3e-06
23,CCC(C)c1ccc(NC(=O)C2CC2)cc1 (stereo not given),-4.3e-05
24,COc1ccccc1-n1c(C)nnc1SCC(N)=O,-1.4e-05
25,Cn1c(=O)oc2cc(S(=O)(=O)N3CCC(C(=O)Nc4ccc(OC(F)(F)F)cc4)CC3)ccc21,-1.9e-05

# Target: Muscarinic acetylcholine receptor M4 (Homo sapiens) (UniProt P08173)
# Sequence (P08173 whole entry, looked up): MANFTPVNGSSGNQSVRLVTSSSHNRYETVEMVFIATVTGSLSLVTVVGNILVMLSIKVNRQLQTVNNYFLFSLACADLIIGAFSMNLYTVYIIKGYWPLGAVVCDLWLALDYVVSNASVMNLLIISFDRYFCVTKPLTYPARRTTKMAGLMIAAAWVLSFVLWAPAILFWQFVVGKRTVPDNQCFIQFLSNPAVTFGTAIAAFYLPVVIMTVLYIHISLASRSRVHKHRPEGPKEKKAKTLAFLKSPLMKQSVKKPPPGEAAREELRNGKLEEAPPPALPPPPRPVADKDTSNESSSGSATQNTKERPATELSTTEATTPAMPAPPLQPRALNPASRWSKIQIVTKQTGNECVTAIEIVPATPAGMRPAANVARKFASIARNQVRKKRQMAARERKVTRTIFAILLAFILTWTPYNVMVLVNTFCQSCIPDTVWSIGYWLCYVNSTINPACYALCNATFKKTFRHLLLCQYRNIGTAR
# Assay: compounds altering M4/GIRK thallium flux, either direction, primary screen, M4 allosteric agonist project, cell-based, HEK293 M4/GIRK, BTC-AM (AID 625);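 further: thallium influx through GIRK channels coupled to M4 in HEK293 cells with BTC-AM dye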
# Details: at 10 µM, actives lie on both sides
# Summary of the method: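 Material: M4/GIRK1/GIRK2 stable HEK293 cell line. Medium: pH 7.3 thallium assay buffer. Dosing: single compound concentration, 10 µM final. Schedule: 1 h dye loading, 2 min kinetic read. Measured by: kinetic fluorescence with BTC-AM dye. Read-out: post-addition slope, 15–24 s, of baseline-normalized fluorescence. Benchmarks: carbachol and DMSO controls.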
row,SMILES,fluorescence slope
1,COc1cccc2cc(C(=O)Nc3cccnc3N3CCOCC3)c(=O)oc12,0.00618
2,CN(c1ccccc1)S(=O)(=O)c1cc(C(=O)N2CCN(c3ccccn3)CC2)ccc1Cl,0.00416
3,COc1cc(OC)c(C(=O)Nc2ccc(N(C)C)cc2)cc1OC,0.00454
4,Cc1ccc(C(=O)C2COC(=O)C2)cc1 (stereo not given),0.00631
5,COc1cccc(CNc2cccc3cccnc23)c1O,0.00309
6,O=c1c2cn[nH]c2nc(SCc2ccc3c(c2)OCCO3)n1-c1ccccc1,0.0074
7,CCOC(=O)c1cc(-c2ccc(Cl)s2)nc2c1c(C)nn2C,0.00338
8,Cc1ccc(-c2ccc(/C=N/n3cnnc3)o2)cc1Cl,0.00662
9,Cc1cc(C)nc(N2CCC(C(=O)NCc3cccc(C(F)(F)F)c3)CC2)n1,0.00567
10,O=C(CN1C(=O)COc2ccccc21)NCCCN1CCc2ccccc2C1,0.00746
11,O=C(CCn1c(=O)sc2ccccc21)NC1=NCCS1,0.00544
12,Cc1ccccc1NC(=O)N1C2CCCC1CC(NC(=O)C1CC1)C2 (stereo not given),0.00599
13,C=C(C)CSc1nnc(-c2cccc(S(=O)(=O)N(C)C)c2)n1-c1cc(OC)ccc1OC,0.00586
14,C=CCn1c(=O)/c(=C/c2ccc(O)cc2)s/c1=C(/C#N)c1nnc2n1CCCCC2,0.00728
15,O=C(CSc1nnnn1Cc1ccccc1)Nc1ccc2c(c1)OCO2,0.00493
16,CNC(=O)c1c(O)c2cccc3c2n(c1=O)CC3,0.00595
17,Cc1oc(-c2ccccc2)cc1C(N)=O,0.0055
18,Cc1cccc(-n2nnc(C(=O)NCc3ccccc3)c2N)c1,0.0054
19,COC(=O)c1[nH]c(C)c(/C(O)=C2\C(=O)C(=O)N(CCCN3CCOCC3)C2c2ccccn2)c1C (stereo not given),0.00368
20,Cc1noc(C)c1C(=O)OCC(=O)Nc1ccccc1C(=O)NC(C)c1ccccc1 (stereo not given),0.00545

row,SMILES,fluorescence slope
1,Cn1c(SC/C=C/c2ccccc2)nnc1-c1cnccn1,0.00503
2,O=C(CN1C(=O)NC2(CCCCCC2)C1=O)N1CCC(Cc2ccccc2)CC1,0.00581
3,CCOC(=O)c1c(NC(=O)CSc2nnc(-c3ccc(OC)cc3)o2)sc2c1CCC2,0.0094
4,Cn1nnnc1SCC(=O)Nc1ccccc1C(=O)NCc1ccccc1,0.00734
5,Cc1ccc(NC(=O)CSc2nnc(NC(=O)CN3CCOCC3)s2)cc1,0.00533
6,O=C(NCc1ccc(F)cc1)c1cc(-c2ccco2)on1,0.00521
7,COC(=O)CCN1CCC(C(N)=O)CC1,0.00663
8,COc1cccc(OC)c1C(=O)N1CCOCC1,0.00602
9,CCOC(=O)CSc1nc(C)c(C(=O)OCC)s1,0.00612
10,CCC(=O)Nc1ccc(F)c(Cl)c1,0.0059
11,N#CCc1nc(CSc2nc3ccccc3s2)cs1,0.0089
12,CS(=O)(=O)Nc1ccc(S(=O)(=O)Nc2nccs2)cc1,0.00758
13,CC(C)CNC(=O)c1ccccc1NC(=O)CN(c1ccc2c(c1)OCCO2)S(C)(=O)=O,0.00389
14,CCOC(=O)c1[nH]cc(-c2ccccc2)c1N1CCOCC1,0.00498
15,CCn1c(=O)cc(SCC(=O)NCC2CCCO2)c2ccccc21 (stereo not given),0.00498
16,O=C(c1ccco1)N1CCN(CC(=O)N(C2CCCCC2)C2CCS(=O)(=O)C2)CC1 (stereo not given),0.00633
17,CCCn1c(NCc2cc(C)ccc2O)nc2ccccc21,0.00499
18,CCC(C)c1ccc(NC(=O)C2CC2)cc1 (stereo not given),0.00602
19,COc1ccccc1-n1c(C)nnc1SCC(N)=O,0.00439
20,Cn1c(=O)oc2cc(S(=O)(=O)N3CCC(C(=O)Nc4ccc(OC(F)(F)F)cc4)CC3)ccc21,0.00653
